Screening data as filed in PubChem.
S1P4 agonist – activates the human S1P4 receptor; S1P4-expressing cell line, agonist reporter assay; activation, % at 4.98 µM; 220,000 tested, 0.35% active; AID 1509; in the data active = activation above about 11%;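 also: 0% = DMSO vehicle and 100% = reference agonist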
Mdm2 ligase inh – Mdm2 E3 ligase (human) inhibition; signal enhancement, % at 5 µM; 210,000 tested, 0.11% active; Q00987; cell-based MDM2 ubiquitination luciferase reporter, 2 h; 0 = plate control, 100 = twice control, blank-subtracted;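 active = signal enhancement of 30% or more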;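 also: luminescence tracks abundance of the self-degrading MDM2-luciferase fusion protein; higher signal means inhibition of MDM2 E3 ligase activity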
Target sequence (Q00987 whole entry, looked up, the tested form may be a part): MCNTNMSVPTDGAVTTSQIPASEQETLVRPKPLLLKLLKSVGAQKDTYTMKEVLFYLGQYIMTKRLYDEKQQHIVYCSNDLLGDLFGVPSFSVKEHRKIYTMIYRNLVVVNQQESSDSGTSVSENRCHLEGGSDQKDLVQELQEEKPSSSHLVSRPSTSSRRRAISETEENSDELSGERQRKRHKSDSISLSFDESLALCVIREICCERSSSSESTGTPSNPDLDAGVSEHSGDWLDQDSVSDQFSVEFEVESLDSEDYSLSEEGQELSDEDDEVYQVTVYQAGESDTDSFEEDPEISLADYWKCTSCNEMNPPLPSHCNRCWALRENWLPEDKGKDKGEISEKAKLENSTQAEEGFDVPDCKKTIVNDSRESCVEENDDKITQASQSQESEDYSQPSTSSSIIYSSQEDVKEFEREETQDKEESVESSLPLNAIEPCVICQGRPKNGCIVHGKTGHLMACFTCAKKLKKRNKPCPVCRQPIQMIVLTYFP
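Buffer or medium: Cells held in DMEM | Assay system: Stable mammalian line carrying autodegrading MDM2–luciferase fusion reporter | Quantity: 2000 cells/well | Times: 4 h settle plus 2 h compound, 37 °C | Doses: One concentration, 5 µM, with 0.2% DMSO | Technique: Luminescence with SteadyLite reagent, 15 min at room temperature | Benchmarks: Plate controls and plate blanks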
S1P4 antag – antagonists of human S1P4 receptor | O95977 | S1P4-expressing cells, antagonist mode, reporter read-out | inhibition, % at 4.98 µM | 220,000 tested, 0.26% active | AID 1510; in the data active = inhibition above about 29%;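 also: 0% = wells stimulated with agonist and 100% = vehicle wells without agonist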
S1P3 antag – blocks the human S1P3 receptor. inhibition, % at 4.98 µM. 170,000 tested, 0.27% active. CHO S1P3 NFAT-BLA reporter, FRET fluorescence, antagonist mode. Q99500;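 active = inhibition above the plate cutoff, the mean inhibition of test wells on that plate plus 3 SD, cut at about 28% in these data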;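 also: cells challenged with S1P at its EC80 of 0.8 µM; blue over green emission ratio from cleaved BLA substrate after 4 h stimulation; 0% = S1P-stimulated wells and 100% = unstimulated DMSO-only wells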
L major viab – inhibitors of Leishmania major promastigote growth | Leishmania major promastigotes, resazurin fluorescence viability | inhibition, % at 10 µM | 200,000 tested, 9% active | AID 1063; in the data active = inhibition above about 50%;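 also: promastigotes grown with compound for 44 hours at 28 °C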
Active calls of the source: *. Only a selection was taken, and hits are over-represented in it overall.

How did CC(C)(Oc1ccc(Cl)cc1)C(=O)N1CCN(c2ccccn2)CC1 do in these assays?
S1P4 agonist: 3; Mdm2 ligase inh: -17; S1P4 antag: 7; S1P3 antag: 18; L major viab: 62*

How did O=C(NC(=O)c1cccc(OC(F)(F)C(F)F)c1)OC1CCS(=O)(=O)C1 (stereo unspecified) do in these assays?
S1P4 agonist: 0; Mdm2 ligase inh: -1; S1P4 antag: -15; S1P3 antag: 4; L major viab: -3

How did O=C(CCc1c[nH]c2ccccc12)NCC1COc2ccccc2O1 (stereo unspecified) do in these assays?
S1P4 agonist: 1; Mdm2 ligase inh: 1; S1P4 antag: 8; S1P3 antag: 3; L major viab: 12

How did Cc1cccc(C)c1NC(=O)CN(C)CC(=O)Nc1cc(Cl)ccc1C#N do in these assays?
S1P4 agonist: 1; Mdm2 ligase inh: -9; S1P4 antag: -20; L major viab: -1

What do the screens show for `Cc1ccc(S(=O)(=O)N(CC(=O)NCCSCc2ccco2)c2cc(C)ccc2C)cc1`?
S1P4 agonist: 0; S1P4 antag: -14; L major viab: 100*

Results for COc1ccc2[nH]c(C)c(CCN(Cc3cccs3)C(=S)Nc3ccccc3)c2c1 ?
S1P4 agonist: 0; Mdm2 ligase inh: -9; S1P4 antag: -9; L major viab: 46

What do the screens show for `CCCCCCCC(O)CC(CC1CCCCC1)C(=O)NN` (stereo unspecified)?
S1P4 agonist: -2; Mdm2 ligase inh: -8; S1P4 antag: -13; S1P3 antag: 0; L major viab: 7

Results for COC(=O)c1ccc(NC(=O)CCN2CCN(Cc3ccccc3)CC2)cc1 ?
S1P4 agonist: 0; Mdm2 ligase inh: -1; S1P4 antag: -11; L major viab: 75*

What do the screens show for `COc1ccc(N=C2SC(CC(=O)Nc3ccccc3)C(=O)N2Cc2ccccn2)cc1` (stereo unspecified)?
S1P4 agonist: -2; Mdm2 ligase inh: -6; S1P4 antag: -3; S1P3 antag: 0; L major viab: 38

What do the screens show for `CCCn1c(N)c(C(=O)COc2ccc(Br)cc2F)c(=O)n(C)c1=O`?
S1P4 agonist: 2; Mdm2 ligase inh: -7; S1P4 antag: -33; S1P3 antag: 3; L major viab: 1

Results for Cc1ccccc1Cn1nc(C)c(NC(=O)C2c3ccccc3Oc3ccccc32)c1C ?
S1P4 agonist: -1; Mdm2 ligase inh: -19; S1P4 antag: -11; S1P3 antag: -1; L major viab: 84*

How did CN1CCN(C(CNS(=O)(=O)c2ccc(F)cc2)c2cccnc2)CC1 (stereo unspecified) do in these assays?
S1P4 agonist: 0; Mdm2 ligase inh: 3; S1P4 antag: -11; L major viab: -5

What do the screens show for `CCc1ccc2c(c1)C1(C(=O)N2)N2CCCC2C(C(=O)c2ccc3ccccc3c2)C12C(=O)Nc1ccccc12` (stereo unspecified)?
S1P4 agonist: 2; Mdm2 ligase inh: -3; S1P4 antag: -10; S1P3 antag: -11; L major viab: 79*

How did CC(C)CC(=O)NC(=S)Nc1cccc(NC(=O)c2ccccc2)c1 do in these assays?
S1P4 agonist: 0; Mdm2 ligase inh: -10; S1P4 antag: -17; S1P3 antag: 13; L major viab: 100*

Results for CCOc1ccc(-c2nc(S(=O)(=O)c3ccccc3)c(NCc3cccnc3)o2)cc1 ?
S1P4 agonist: -1; Mdm2 ligase inh: -9; S1P4 antag: -33; S1P3 antag: 2; L major viab: 83*

Results for Cc1c(C(=O)Nc2ccc3c(c2)OCCO3)sc2nc(-c3ccccc3)cn12 ?
S1P4 agonist: 2; Mdm2 ligase inh: -7; S1P4 antag: 3; S1P3 antag: 23; L major viab: 56*

Results for COc1ccc(C2SCCN2C(=S)Nc2cccc(Cl)c2)cc1 (stereo unspecified) ?
S1P4 agonist: -1; Mdm2 ligase inh: -7; S1P4 antag: -12; S1P3 antag: -6; L major viab: 80*

Results for O=C(CCNC(=O)c1ccccc1Cl)Nc1nc(-c2ccc3ccccc3c2)cs1 ?
S1P4 agonist: 0; Mdm2 ligase inh: 3; S1P4 antag: -31; S1P3 antag: -6; L major viab: 80*

How did CC(C)CC(=O)N/C(N)=N/c1nc2ccccc2o1 do in these assays?
S1P4 agonist: -1; Mdm2 ligase inh: -25; S1P4 antag: -7; S1P3 antag: 6

Results for CN(c1ccccc1)S(=O)(=O)c1ccc(Cl)c(C(=O)Nc2nc3ccccc3[nH]2)c1 ?
S1P4 agonist: 0; Mdm2 ligase inh: 5; S1P4 antag: 2; S1P3 antag: -5; L major viab: 99*

Results for Cc1cc(C)c(NC(=O)c2ccc(CNS(=O)(=O)c3cc(C(F)(F)F)ccc3Cl)cc2)c(C)c1 ?
S1P4 agonist: -2; Mdm2 ligase inh: -19; S1P4 antag: -4; S1P3 antag: -25; L major viab: -1

How did N/C(=N\OC(=O)C1CC1)c1ccc([N+](=O)[O-])s1 do in these assays?
S1P4 agonist: 2; Mdm2 ligase inh: 2; S1P4 antag: 7; S1P3 antag: -11
